# Experiments:
# [1] = tested on: Rattus norvegicus; assay: Biodistribution in Sprague-Dawley rat brain 2 minutes after intravenous administration.; type: ADME, organism-based; settings: in vivo
# Summary of the method: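 Rats received the 99mTc complex iv together with [125I]iodoantipyrine as internal reference and were killed by cardiectomy. Brain was excised, weighed and gamma-counted. Percent dose/organ was obtained by comparing tissue activity with diluted aliquots of the injected dose, averaged over three rats. Radiochemical purity of the complexes was >95% by HPLC.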
# [2] = tested on: Rattus norvegicus; assay: Biodistribution in Sprague-Dawley rat lungs(2) 2 minutes after intravenous administration, [99mTc]/[125I] IAP ratio); type: ADME, organism-based, Lung; settings: in vivo
# Summary of the method: (§1)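 99mTc complex and [125I]iodoantipyrine were co-injected iv into rats. Rats were killed by cardiectomy at 2 or 15 min, and organs were excised, weighed and gamma-counted in two channels with spillover correction. The ratio is 99mTc percent dose divided by 125I percent dose in the same organ, averaged over three rats. Radiochemical purity of the complexes was >95% by reversed-phase HPLC.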
# [3] = tested on: Rattus norvegicus; assay: Biodistribution in Sprague-Dawley rat liver 15 minutes after intravenous administration, [99mTc]/[125I] IAP ratio); type: ADME, organism-based; settings: in vivo, 0.25 h; summary of the method: as §1
# [4] = species: Homo sapiens; assay: The human serum protein binding activity was determined; type: functional
# Summary of the method: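 Equilibrium dialysis: 0.4 mL pooled human serum against 0.4 mL 0.15 M phosphate buffer pH 7.4 containing 99mTc complex (~0.025 μCi), rotated 18 h at 37 °C. Both sides weighed and counted; percent free = buffer/serum radioactivity concentration ratio × 100. Membrane counted afterwards to check membrane binding.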
# [5] = tested on: Rattus norvegicus; assay: Biodistribution in Sprague-Dawley rat small intestine 2 minutes after intravenous administration, [99mTc]/[125I] IAP ratio); type: ADME, organism-based; settings: in vivo; summary of the method: as §1
# [6] = tested on: Rattus norvegicus; assay: Biodistribution in Sprague-Dawley rat liver 2 minutes after intravenous administration, [99mTc]/[125I] IAP ratio); type: ADME, organism-based; settings: in vivo; summary of the method: as §1
# [7] = tested on: Rattus norvegicus; assay: Biodistribution in Sprague-Dawley rat muscle 15 minutes after intravenous administration, [99mTc]/[125I] IAP ratio); type: ADME, organism-based, Muscle tissue; settings: in vivo, 0.25 h; summary of the method: as §1
# [8] = tested on: Rattus norvegicus; assay: Biodistribution in Sprague-Dawley rat skin 15 minutes after intravenous administration, [99mTc]/[125I] IAP ratio); type: ADME, organism-based, Zone of skin; settings: in vivo, 0.25 h; summary of the method: as §1
# [9] = tested on: Rattus norvegicus; assay: Biodistribution in Sprague-Dawley rat blood 2 minutes after intravenous administration, [99mTc]/[125I] IAP ratio); type: ADME, organism-based; settings: in vivo; summary of the method: as §1
# [10] = tested on: Rattus norvegicus; assay: Biodistribution in Sprague-Dawley rat brain 15 minutes after intravenous administration, [99mTc]/[125I] IAP ratio); type: ADME, organism-based; settings: in vivo, 0.25 h; summary of the method: as §1
# [11] = tested on: Rattus norvegicus; assay: Biodistribution in Sprague-Dawley rat heart 2 minutes after intravenous administration, [99mTc]/[125I] IAP ratio); type: ADME, organism-based; settings: in vivo; summary of the method: as §1
# [12] = tested on: Rattus norvegicus; assay: Biodistribution in Sprague-Dawley rat blood 15 minutes after intravenous administration, [99mTc]/[125I] IAP ratio); type: ADME, organism-based; settings: in vivo, 0.25 h; summary of the method: as §1
# [13] = tested on: Rattus norvegicus; assay: Biodistribution in Sprague-Dawley rat stomach 2 minutes after intravenous administration, [99mTc]/[125I] IAP ratio); type: ADME, organism-based; settings: in vivo; summary of the method: as §1
# [14] = tested on: Rattus norvegicus; assay: Biodistribution in Sprague-Dawley rat thyroid 15 minutes after intravenous administration, [99mTc]/[125I] IAP ratio); type: ADME, organism-based, Thyroid gland; settings: in vivo, 0.25 h; summary of the method: as §1
# [15] = tested on: Rattus norvegicus; assay: Biodistribution in Sprague-Dawley rat skin 2 minutes after intravenous administration, [99mTc]/[125I] IAP ratio); type: ADME, organism-based, Zone of skin; settings: in vivo; summary of the method: as §1
# [16] = tested on: Rattus norvegicus; assay: Biodistribution in Sprague-Dawley rat lungs(2) 15 minutes after intravenous administration, [99mTc]/[125I] IAP ratio); type: ADME, organism-based, Lung; settings: in vivo, 0.25 h; summary of the method: as §1
# [17] = tested on: Rattus norvegicus; assay: Biodistribution in Sprague-Dawley rat spleen 2 minutes after intravenous administration, [99mTc]/[125I] IAP ratio); type: ADME, organism-based; settings: in vivo; summary of the method: as §1
# [18] = tested on: Rattus norvegicus; assay: Biodistribution in Sprague-Dawley rat spleen 15 minutes after intravenous administration, [99mTc]/[125I] IAP ratio); type: ADME, organism-based; settings: in vivo, 0.25 h; summary of the method: as §1
# [19] = tested on: Rattus norvegicus; assay: Biodistribution in Sprague-Dawley rat thyroid 2 minutes after intravenous administration, [99mTc]/[125I] IAP ratio); type: ADME, organism-based, Thyroid gland; settings: in vivo; summary of the method: as §1
# [20] = Partition coefficient was determined at pH 7.0.; type: ADME; settings: octanol/water
# Summary of the method: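 99mTc-labelled BAT complex shaken with 3 g each of 1-octanol and 0.1 M phosphate buffer (pH 7.0), vortexed 3 min at room temperature, centrifuged 5 min. Two 0.5 g samples per layer counted in a well counter; PC = cpm/g octanol over cpm/g buffer. Octanol layer repartitioned until values were consistent; usually repeated three times.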
# [21] = tested on: Rattus norvegicus; assay: Biodistribution in Sprague-Dawley rat muscle 2 minutes after intravenous administration, [99mTc]/[125I] IAP ratio); type: ADME, organism-based, Muscle tissue; settings: in vivo; summary of the method: as §1
# [22] = tested on: Rattus norvegicus; assay: Biodistribution in Sprague-Dawley rat kidneys(2) 2 minutes after intravenous administration, [99mTc]/[125I] IAP ratio); type: ADME, organism-based, Kidney; settings: in vivo; summary of the method: as §1
# [23] = tested on: Rattus norvegicus; assay: Biodistribution in Sprague-Dawley rat small intestine 15 minutes after intravenous administration, [99mTc]/[125I] IAP ratio); type: ADME, organism-based; settings: in vivo, 0.25 h; summary of the method: as §1
# [24] = tested on: Rattus norvegicus; assay: Biodistribution in Sprague-Dawley rat kidneys(2) 15 minutes after intravenous administration, [99mTc]/[125I] IAP ratio); type: ADME, organism-based, Kidney; settings: in vivo, 0.25 h; summary of the method: as §1
# [25] = tested on: Rattus norvegicus; assay: Biodistribution in Sprague-Dawley rat stomach 15 minutes after intravenous administration, [99mTc]/[125I] IAP ratio); type: ADME, organism-based; settings: in vivo, 0.25 h; summary of the method: as §1
# [26] = tested on: Rattus norvegicus; assay: Biodistribution in Sprague-Dawley rat heart 15 minutes after intravenous administration, [99mTc]/[125I] IAP ratio); type: ADME, organism-based; settings: in vivo, 0.25 h; summary of the method: as §1
structure (smiles),measurement,setting,value
CC(C)(S)CNCC(NCC(C)(C)S)c1ccccc1O (stereo unspecified),Dose,[1],0.408%
same,Dose,[2],4.94%
same,Dose,[3],25.4%
same,Free,[4],14.7%
same,Dose,[5],6.24%
same,Dose,[6],29%
same,Dose,[7],12.4%
same,Dose,[8],8.17%
same,Dose,[9],14.5%
same,Dose,[10],0.229%
same,Dose,[11],3.31%
same,Dose,[12],4.77%
same,Dose,[13],1.61%
same,Dose,[14],0.057%
same,Dose,[15],7.45%
same,Dose,[16],1.52%
same,Dose,[17],0.407%
same,Dose,[18],0.323%
same,Dose,[19],0.189%
same,Partition coefficient,[20],248
same,Dose,[21],8.66%
same,Dose,[22],4.75%
same,Dose,[23],18.2%
same,Dose,[24],1.73%
same,Dose,[25],5.46%
same,Dose,[26],0.441%
